Experimental data collected from several papers.
Compare with care: the assays were run in different laboratories.
Target: Serine/threonine-protein kinase SIK3 (SIK3, Homo sapiens, UniProt Q9Y2K2)

SMILES | test | conditions | measurement | value
Cc1cc(O)c(-c2ccc([C@@H](C)CN(C)C)cc2)c2c1[nH]c(=O)c1sccc12 | enzyme activity, inhibitor | 0.1 µM | inhibition | -11.2%
CCCCC(=O)Nc1ccc(-c2ccc3ncn(CCC)c(=O)c3c2)cn1 | binding, competition with immobilised ligand | 0.5 µM | remaining binding | 100%
Cc1ccc(NC(=O)c2ccnc(C(F)(F)F)c2)cc1-c1cc(OCCO)nc(N2CCOCC2)c1 | binding, competition with immobilised ligand | 1 µM | remaining binding | 86%
CO[C@@H]1[C@H](N(C)C(=O)c2ccccc2)C[C@H]2O[C@]1(C)n1c3ccccc3c3c4c(c5c6ccccc6n2c5c31)C(=O)NC4 | enzyme activity, inhibitor | 1 µM | inhibition | 79%
C#Cc1cc(-c2cc(Nc3nc(N[C@@H](C)c4ccc(F)cn4)ncc3Cl)n[nH]2)ccc1C=O | enzyme activity, inhibitor | 0.2 µM | inhibition | 31.1%
C=CC(=O)N1CCC([C@@H]2CCNc3c(C(N)=O)c(-c4ccc(Oc5ccccc5)cc4)nn32)CC1 | enzyme activity, inhibitor | 1 µM | inhibition | 9%
C1=C/COCc2cc(ccc2OCCN2CCCC2)Nc2nccc(n2)-c2cccc(c2)COC/1 | cell-free assay | 0.1 µM | remaining signal | 83%
CN1CCN(C(=O)c2ccc(NC(=O)Nc3ccc(N(C)c4ccnc(Nc5ccc(CS(C)(=O)=O)cc5)n4)cc3)cc2)CC1 | binding, competition with immobilised ligand | 1 µM | remaining binding | 86%
CC(C)S(=O)(=O)c1ccc2nccc(Nc3ccc4sc(C5CCCC5)nc4c3)c2c1 | enzyme activity, inhibitor | 1 µM | activity vs control | 104%
